Data published in ChEMBL document CHEMBL1125672, “2-acetylpyridine thiosemicarbazones. 13. Derivatives with antifilarial activity” (1991).

System: Onchocerca gutturosa
Assay: Mean motility score for treated Onchocerca gutturosa involving LLCMK2 feeder cells at a concentration of 4.88*10e-8M at 72 h
Format: functional
Summary of the method: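 Single male O. gutturosa worms (obtained following abattoir slaughter) per well in Eagle's MEM with 10% heat-inactivated fetal calf serum, penicillin, streptomycin, amphotericin B and bicarbonate, over LLCMK2 feeder cells, 5% CO2 in air. Drug dissolved in DMSO; controls received matched DMSO ≤0.016%. Motility scored 0 (immotile) to 10 (maximum control activity) every 30 min to 4.5 h, then days 1, 2, 3, 4, 7.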

SMILES: C/C(=N\NC(=S)N1CCCCCC1)c1ccccn1
- Motility: 3.5
